Results taken from ChEMBL document CHEMBL3414571, “The discovery of macrocyclic XIAP antagonists from a DNA-programmed chemistry library, and their optimization to give lead compounds with in vivo antitumor activity” (J Med Chem, 2015).
Values belong to the molecule of their own block, whether it stands above or below them. Numbered stars: 1 amine (or outer) side, 2 acyl side, 3 side chain; on linkers, the order of the positions; unused ones are H or OH. Bridge positions count the residues as written; N and C are the ends. Square brackets hold non-standard residues; d marks the D form. Peptide text beside a SMILES is read from it. * marks the point of attachment. X1 = O=C(O)CN(CCN[*:1])CCn1cc(CCC(=O)[*:2])nn1; NMeA = CN[C@@H](C)C(=O)O; Pra = C#CC[C@H](N)C(=O)O; X2 = [N-]=[N+]=NCC*

Key:
[1] = Inhibition of XIAP BIR2 (124 to 240 residues) C202A/C213G mutant (unknown origin) incubated for 60 mins by biotinylated SMAC peptide Alpha-screen assay; parameters: species or system Homo sapiens
[2] = biological target: E3 ubiquitin-protein ligase XIAP (Homo sapiens, UniProt P98170); test: Inhibition of XIAP BIR3 (241 to 356 residues) (unknown origin) incubated for 60 mins by fluoresceinated modified SMAC peptide based fluorescence polarization assay
E3 ubiquitin-protein ligase XIAP, sequence (P98170 whole entry, looked up, the tested form may be a part): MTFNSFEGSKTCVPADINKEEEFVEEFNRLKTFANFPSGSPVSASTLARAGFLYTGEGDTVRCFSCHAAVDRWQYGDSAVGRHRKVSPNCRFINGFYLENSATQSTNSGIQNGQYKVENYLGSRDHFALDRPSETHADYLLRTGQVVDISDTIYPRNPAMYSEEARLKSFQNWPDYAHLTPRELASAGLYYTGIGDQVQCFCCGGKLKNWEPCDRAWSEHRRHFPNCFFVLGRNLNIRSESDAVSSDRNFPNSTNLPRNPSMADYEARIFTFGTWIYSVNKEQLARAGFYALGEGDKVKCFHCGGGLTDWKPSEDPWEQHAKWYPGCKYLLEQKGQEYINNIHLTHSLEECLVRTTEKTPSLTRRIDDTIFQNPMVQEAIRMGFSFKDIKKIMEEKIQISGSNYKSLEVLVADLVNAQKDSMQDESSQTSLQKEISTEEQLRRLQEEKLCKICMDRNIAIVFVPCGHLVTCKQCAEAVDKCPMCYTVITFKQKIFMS

BIR2 domain of XIAP = BIR2 domain of XIAP (Homo sapiens, UniProt P98170, C202A/C213G); test: Inhibition of XIAP BIR2-3 (124 to 356 residues) C202A/C213G mutant (unknown origin) in human THP1 cells using fluoresceinated caspase-3 substrate by caspase-3 rescue assay; type: cell-based, THP-1
BIR2 domain of XIAP, sequence (P98170 whole entry C202A/C213G, looked up, the tested form may be a part): as the sequence (P98170 whole entry, looked up, the tested form may be a part) above, with C202A, C213G counted along it

MDA-MB-231 = test: Antiproliferative activity against human MDA-MB-231 cells assessed as inhibition of cell proliferation after 72 hrs by MTS assay; type: functional, cell-based; details: MDA-MB-231, 72 h
A549 = test: Antiproliferative activity against human A549 cells assessed as inhibition of cell proliferation after 72 hrs by MTS assay; type: functional, cell-based; details: A549, 72 h
[3] = Antiproliferative activity against human A875 cells assessed as inhibition of cell proliferation after 72 hrs by MTS assay; type: functional, cell-based; details: A875, 72 h
[4] = biological target: Baculoviral IAP repeat-containing protein 2 (Homo sapiens, UniProt Q13490); test: Inhibition of cIAP1 BIR2-3 (154 to 352 residues) (unknown origin) fluoresceinated dimeric SMAC peptide based fluorescence polarization assay
Baculoviral IAP repeat-containing protein 2, sequence (Q13490 whole entry, the tested form may be a part): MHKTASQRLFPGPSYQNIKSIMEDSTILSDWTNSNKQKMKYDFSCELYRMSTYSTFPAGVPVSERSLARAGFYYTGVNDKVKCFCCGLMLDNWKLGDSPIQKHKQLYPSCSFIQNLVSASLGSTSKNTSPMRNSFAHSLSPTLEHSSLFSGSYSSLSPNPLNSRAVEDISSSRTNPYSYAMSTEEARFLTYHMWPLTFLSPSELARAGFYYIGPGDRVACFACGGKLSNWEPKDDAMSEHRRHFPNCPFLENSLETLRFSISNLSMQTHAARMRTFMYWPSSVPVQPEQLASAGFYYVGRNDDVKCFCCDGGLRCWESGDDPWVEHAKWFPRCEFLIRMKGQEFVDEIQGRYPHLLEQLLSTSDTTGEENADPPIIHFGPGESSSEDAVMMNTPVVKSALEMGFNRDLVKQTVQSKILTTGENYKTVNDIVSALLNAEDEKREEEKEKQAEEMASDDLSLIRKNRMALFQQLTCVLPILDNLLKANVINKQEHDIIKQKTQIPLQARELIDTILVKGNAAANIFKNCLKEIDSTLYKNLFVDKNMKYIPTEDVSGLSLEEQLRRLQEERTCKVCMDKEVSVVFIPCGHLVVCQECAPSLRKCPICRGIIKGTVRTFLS

[5] = Half life in Balb/C mouse at 1 mg/kg, iv administered as single dose by LC-MS/MS method; type: ADME, organism-based; parameters: dose 1 mg/kg, route intravenous; details: in vivo
Summary of the method: (§1)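 Mice received one intravenous dose, and parent compound levels in blood were monitored over time. Plasma pharmacokinetic parameters were derived from these concentration–time profiles.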

[6] = Mean residence time in Balb/C mouse at 1 mg/kg, iv administered as single dose by LC-MS/MS method; type: ADME, organism-based; parameters: dose 1 mg/kg, route intravenous; details: in vivo; summary of the method: as §1
[7] = Volume of distribution at steady state in Balb/C mouse at 1 mg/kg, iv administered as single dose by LC-MS/MS method; type: ADME, organism-based; parameters: dose 1 mg/kg, route intravenous; details: in vivo, read-out: Vdss; summary of the method: as §1
Mus musculus [8] = test: AUClast in Balb/C mouse at 1 mg/kg, iv administered as single dose by LC-MS/MS method; type: ADME, organism-based, Plasma; parameters: time 0 - last, dose 1 mg/kg, route intravenous; details: in vivo; summary of the method: as §1
[9] = Half life in Balb/C mouse at 0.2 mg/kg, iv administered as single dose by LC-MS/MS method; type: ADME, organism-based; parameters: dose 0.2 mg/kg, route intravenous; details: in vivo; summary of the method: as §1
[10] = Mean residence time in Balb/C mouse at 0.2 mg/kg, iv administered as single dose by LC-MS/MS method; type: ADME, organism-based; parameters: dose 0.2 mg/kg, route intravenous; details: in vivo; summary of the method: as §1
[11] = Volume of distribution at steady state in Balb/C mouse at 0.2 mg/kg, iv administered as single dose by LC-MS/MS method; type: ADME, organism-based; parameters: dose 0.2 mg/kg, route intravenous; details: in vivo, read-out: Vdss; summary of the method: as §1
Mus musculus [12] = test: AUClast in Balb/C mouse at 0.2 mg/kg, iv administered as single dose by LC-MS/MS method; type: ADME, organism-based, Plasma; parameters: dose 0.2 mg/kg, route intravenous, time 0 - last; details: in vivo; summary of the method: as §1

Compound: CN[C@@H](C)C(=O)N[C@H](C(=O)N1C[C@@H]2C[C@H]1C(=O)N[C@@H](Cc1ccccc1)C(=O)N[C@H](C(=O)O)Cc1ccc(cc1)NC(=O)CCc1cn(nn1)[C@H]1C[C@@H](C(=O)N[C@@H](Cc3ccccc3)C(=O)N[C@H](C(=O)O)Cc3ccc(cc3)NC(=O)CCc3cn2nn3)N(C(=O)[C@@H](NC(=O)[C@H](C)NC)C(C)C)C1)C(C)C
IC50 [1]: 6 nM
IC50 [2]: 47 nM
EC50 (BIR2 domain of XIAP): 70 nM
IC50 (MDA-MB-231): 7900 nM
IC50 (A549): > 25000 nM

Compound: CN[C@@H](C)C(=O)N[C@H]1Cc2ccc(cc2)OCc2cn(nn2)CCCOc2ccc(cc2)C[C@@H](C(=O)O)NC(=O)[C@H](Cc2ccccc2)NC(=O)[C@@H]2CCCN2C1=O
IC50 [1]: 4870 nM
IC50 [2]: 366 nM

Compound: CN[C@@H](C)C(=O)N[C@H](C(=O)N1C[C@@H]2C[C@H]1C(=O)N[C@@H](Cc1ccccc1)C(=O)N[C@@H](C(=O)O)Cc1ccc(cc1)NC(=O)CCc1cn2nn1)C(C)C
IC50 [1]: > 18800 nM
IC50 [2]: 232 nM

Compound: CN[C@@H](C)C(=O)N[C@H]1CCCCNC(=O)CCc2cn(nn2)CCCC[C@@H](C(=O)O)NC(=O)[C@H](Cc2ccccc2)NC(=O)[C@@H]2CCCN2C1=O
IC50 [1]: > 18800 nM
IC50 [2]: 1360 nM

Compound: CN[C@@H](C)C(=O)N[C@H](C(=O)N1C[C@@H]2C[C@H]1C(=O)N[C@@H](Cc1ccccc1)C(=O)N[C@H](C(=O)O)Cc1ccc(cc1)OCc1cn(nn1)[C@H]1C[C@@H](C(=O)N[C@@H](Cc3ccccc3)C(=O)N[C@H](C(=O)O)Cc3ccc(cc3)OCc3cn2nn3)N(C(=O)[C@@H](NC(=O)[C@H](C)NC)C(C)C)C1)C(C)C
IC50 [1]: 3 nM
IC50 [2]: 68 nM
EC50 (BIR2 domain of XIAP): 45 nM
IC50 (MDA-MB-231): 2940 nM
IC50 [3]: 4220 nM
IC50 (A549): > 25000 nM

Compound: CN[C@@H](C)C(=O)N[C@H]1CCCCNC(=O)CCc2cn(nn2)CCOc2ccc(cc2)C[C@@H](C(=O)O)NC(=O)[C@H](Cc2ccccc2)NC(=O)[C@@H]2CCCN2C1=O
IC50 [1]: > 18800 nM
IC50 [2]: 1490 nM

Compound: CN[C@@H](C)C(=O)N[C@H]1Cc2cn(nn2)CCOc2ccc(cc2)C[C@@H](C(=O)O)NC(=O)[C@H](Cc2ccccc2)NC(=O)[C@@H]2CCCN2C1=O
IC50 [1]: > 18800 nM
IC50 [2]: 1320 nM

Compound: CN[C@@H](C)C(=O)N[C@H]1Cc2ccc(cc2)OCc2cn(nn2)CCOc2ccc(cc2)C[C@H](C(=O)O)NC(=O)[C@H](Cc2ccccc2)NC(=O)[C@@H]2CCCN2C1=O
IC50 [1]: 7990 nM
IC50 [2]: 2880 nM

Now from value to molecule, other results behind:

IC50 [1]: 219 nM
IC50 [2]: 29 nM
EC50 (BIR2 domain of XIAP): 34 nM
IC50 (MDA-MB-231): 197 nM
IC50 (A549): > 25000 nM
Compound: CN[C@@H](C)C(=O)N[C@H](C(=O)N1C[C@@H]2C[C@H]1C(=O)N[C@@H](Cc1cccc3ccccc13)C(=O)N[C@H](C(=O)O)Cc1ccc(cc1)OCc1cn(nn1)[C@H]1C[C@@H](C(=O)N[C@@H](Cc3cccc4ccccc34)C(=O)N[C@H](C(=O)O)Cc3ccc(cc3)OCc3cn2nn3)N(C(=O)[C@@H](NC(=O)[C@H](C)NC)C(C)C)C1)C(C)C
IC50 [3]: 422 nM

IC50 [1]: 540 nM
IC50 [2]: 180 nM
Compound: C#CC[C@H](NC(=O)[C@H](C)NC)C(=O)N1CCC[C@H]1C(=O)N[C@@H](Cc1ccccc1)C(=O)N[C@@H](Cc1ccc(OCCN=[N+]=[N-])cc1)C(=O)O (H-[NMeA][Pra]PFY(X2)-OH)

IC50 [1]: 827 nM
IC50 [2]: 214 nM
Compound: CN[C@@H](C)C(=O)N[C@H](C(=O)N1C[C@@H]2C[C@H]1C(=O)N[C@@H](Cc1ccc3ccccc3c1)C(=O)N[C@H](C(=O)O)Cc1ccc(cc1)OCc1cn2nn1)C(C)(C)C

IC50 [1]: 300 nM
IC50 [2]: 65 nM
EC50 (BIR2 domain of XIAP): 49 nM
IC50 [4]: 3 nM
IC50 (MDA-MB-231): 2010 nM
IC50 (A549): > 25000 nM
half-life [5]: 9.6 min
MRT [6]: 0.25 h
Vd [7]: 0.18 L/kg
AUClast (Mus musculus [8]): 1070 ng·h/mL
Compound: CN[C@@H](C)C(=O)N[C@H](C(=O)N1C[C@@H]2C[C@H]1C(=O)N[C@@H](Cc1ccc3ccccc3c1)C(=O)N[C@H](C(=O)O)Cc1cn(nn1)[C@H]1C[C@@H](C(=O)N[C@@H](Cc3ccc4ccccc4c3)C(=O)N[C@H](C(=O)O)Cc3cn2nn3)N(C(=O)[C@@H](NC(=O)[C@H](C)NC)C(C)C)C1)C(C)C
IC50 [3]: 6140 nM

IC50 [1]: 1970 nM
IC50 [2]: 110 nM
EC50 (BIR2 domain of XIAP): 6700 nM
Compound: CN[C@@H](C)C(=O)N[C@H](C(=O)N1C[C@@H]2C[C@H]1C(=O)N[C@@H](Cc1ccccc1)C(=O)N[C@H](C(=O)O)Cc1ccc(cc1)NC(=O)CCc1cn2nn1)C(C)C

IC50 [1]: 333 nM
IC50 [2]: 40 nM
EC50 (BIR2 domain of XIAP): 59 nM
IC50 (MDA-MB-231): 82 nM
IC50 (A549): > 25000 nM
Compound: CN[C@@H](C)C(=O)N[C@H](C(=O)N1C[C@@H]2C[C@H]1C(=O)N[C@@H](Cc1ccc3ccccc3c1)C(=O)N[C@H](C(=O)O)Cc1ccc(cc1)OCc1cn(nn1)[C@H]1C[C@@H](C(=O)N[C@@H](Cc3ccc4ccccc4c3)C(=O)N[C@H](C(=O)O)Cc3ccc(cc3)OCc3cn2nn3)N(C(=O)[C@@H](NC(=O)[C@H](C)NC)C(C)C)C1)C(C)C
IC50 [3]: 218 nM

IC50 [1]: > 18800 nM
IC50 [2]: 900 nM
Compound: CN[C@@H](C)C(=O)N[C@H]1CCCCNC(=O)CCc2cn(nn2)CCN(CC(=O)O)CCNC(=O)[C@H](Cc2ccccc2)NC(=O)[C@@H]2CCCN2C1=O (H-[NMeA]KPF[X1]; lactam 2-C)

IC50 [1]: 2270 nM
IC50 [2]: 235 nM
Compound: CN[C@@H](C)C(=O)N[C@H](C(=O)N1C[C@@H]2C[C@H]1C(=O)N[C@@H](Cc1ccc3ccccc3c1)C(=O)N[C@H](C(=O)O)Cc1ccc(cc1)OCc1cn2nn1)C1CCCCC1

IC50 [1]: 139 nM
IC50 [2]: 160 nM
EC50 (BIR2 domain of XIAP): 1400 nM
IC50 (MDA-MB-231): 12500 nM
IC50 (A549): > 25000 nM
Compound: CN[C@@H](C)C(=O)N[C@H](C(=O)N1C[C@@H]2C[C@H]1C(=O)N[C@@H](Cc1ccccc1)C(=O)N[C@H](C(=O)O)Cc1ccc(cc1)OCc1cn2nn1)C(C)C
IC50 [3]: > 10000 nM

IC50 [1]: 740 nM
IC50 (MDA-MB-231): 14 nM
IC50 (A549): > 25000 nM
half-life [9]: 1.9 h
MRT [10]: 2.5 h
Vd [11]: 0.7 L/kg
AUClast (Mus musculus [12]): 457 ng·h/mL
Compound: CN[C@@H](C)C(=O)N[C@H](C(=O)N1C[C@@H]2C[C@H]1C(=O)N[C@@H](Cc1ccc3ccccc3c1)C(=O)N[C@H](C(=O)O)Cc1ccc(cc1)OCc1cn(nn1)[C@H]1C[C@@H](C(=O)N[C@@H](Cc3ccc4ccccc4c3)C(=O)N[C@H](C(=O)O)Cc3ccc(cc3)OCc3cn2nn3)N(C(=O)[C@@H](NC(=O)[C@H](C)NC)C2CCCCC2)C1)C1CCCCC1
IC50 [3]: 84 nM
